Test results: ChEMBL document CHEMBL5058577, “EUbOPEN Chemogenomics Library 2 (Multiplex)” (2022)

Tested on: U2OS
Experiment: Multiplex assay against U2OS
Assay type: toxicity, cell-based
Conditions: human
Outline: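 With compound added, live cells were imaged on a CQ1 microscope at 37°C and 5% CO2; staining with Hoechst33342, BioTracker Green Microtubule Cytoskeleton Dye, MitoTracker Red and Annexin V Alexa Fluor 680 had been done at seeding. The CellPathfinder machine-learning gating scheme split cells into Hoechst high-intensity objects or normal cells, normal cells into healthy, pyknosed or fragmented nuclei, and pyknosed cells into mitotic or apoptotic. The tubulin, mitochondrial-mass and membrane-permeability phenotypes are per cents of healthy-nucleus cells.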

[1] = 12 h, 1 µM, compound concentration 1 uM, replicate 1
[2] = 12 h, 1 µM, compound concentration 1 uM, replicate 2
[3] = 12 h, 10 µM, compound concentration 10 uM, replicate 1
[4] = 12 h, 10 µM, compound concentration 10 uM, replicate 2
[5] = 24 h, 1 µM, compound concentration 1 uM, replicate 1
[6] = 24 h, 1 µM, compound concentration 1 uM, replicate 2
[7] = 24 h, 10 µM, compound concentration 10 uM, replicate 1
[8] = 24 h, 10 µM, compound concentration 10 uM, replicate 2
[9] = 48 h, 1 µM, compound concentration 1 uM, replicate 1
[10] = 48 h, 1 µM, compound concentration 1 uM, replicate 2
[11] = 48 h, 10 µM, compound concentration 10 uM, replicate 1
[12] = 48 h, 10 µM, compound concentration 10 uM, replicate 2

Question: How did the “Population Apoptotic (%)” value [1] turn out when `C[C@H]1[C@H]2CC[C@H]3[C@@H]4CC=C5C[C@@H](N(C)C)CC[C@]5(C)[C@H]4CC[C@]23CN1C` [CONESSINE] was run?
Answer: 80%

Question: And the “Population Fragmented Nuclei (%)” value [1]?
Answer: 23%

Question: And the “Population Healthy Nuclei (%)” value [1]?
Answer: 70%

Question: And the “Population Hoechst High Intensity Objects (%)” value [1]?
Answer: 2%

Question: What about the “Population Membrane Permeable-Phenotype (%)” value [1] of the same compound?
Answer: 5%

Question: What about the “Population Mitochondria Different-Phenotype (%)” value [1] of the same compound?
Answer: 1%

Question: And the “Population Mitotic Cells (%)” value [1]?
Answer: 20%

Question: And the “Population Normal (%)” value [1]?
Answer: 97%

Question: And the “Population Pyknosed Nuclei (%)” value [1]?
Answer: 6%

Question: What about the “Population Tubulin-Different-Phenotype (%)” value [1] of the same compound?
Answer: 2%

Question: What about the “Total Cell Count” value [1] of the same compound?
Answer: 248

Question: And the “Population Apoptotic (%)” value [2]?
Answer: 58%

Question: And the “Population Fragmented Nuclei (%)” value [2]?
Answer: 16%

Question: And the “Population Healthy Nuclei (%)” value [2]?
Answer: 73%

Question: And the “Population Hoechst High Intensity Objects (%)” value [2]?
Answer: 1%

Question: What about the “Population Mitochondria Different-Phenotype (%)” value [2] of the same compound?
Answer: 2%

Question: What about the “Population Mitotic Cells (%)” value [2] of the same compound?
Answer: 41%

Question: What about the “Population Normal (%)” value [2] of the same compound?
Answer: 98%

Question: And the “Population Pyknosed Nuclei (%)” value [2]?
Answer: 9%

Question: What about the “Population Tubulin-Different-Phenotype (%)” value [2] of the same compound?
Answer: 3%

Question: And the “Total Cell Count” value [2]?
Answer: 124

Question: What about the “Population Apoptotic (%)” value [3] of the same compound?
Answer: 55%

Question: What about the “Population Fragmented Nuclei (%)” value [3] of the same compound?
Answer: 19%

Question: What about the “Population Healthy Nuclei (%)” value [3] of the same compound?
Answer: 71%

Question: What about the “Population Hoechst High Intensity Objects (%)” value [3] of the same compound?
Answer: 2%

Question: What about the “Population Membrane Permeable-Phenotype (%)” value [3] of the same compound?
Answer: 5%

Question: And the “Population Mitochondria Different-Phenotype (%)” value [3]?
Answer: 0%

Question: And the “Population Mitotic Cells (%)” value [3]?
Answer: 45%

Question: What about the “Population Normal (%)” value [3] of the same compound?
Answer: 97%

Question: What about the “Population Pyknosed Nuclei (%)” value [3] of the same compound?
Answer: 8%

Question: And the “Population Tubulin-Different-Phenotype (%)” value [3]?
Answer: 1%

Question: What about the “Total Cell Count” value [3] of the same compound?
Answer: 237

Question: And the “Population Apoptotic (%)” value [4]?
Answer: 100%

Question: What about the “Population Fragmented Nuclei (%)” value [4] of the same compound?
Answer: 17%

Question: And the “Population Healthy Nuclei (%)” value [4]?
Answer: 68%

Question: What about the “Population Hoechst High Intensity Objects (%)” value [4] of the same compound?
Answer: 0%

Question: And the “Population Membrane Permeable-Phenotype (%)” value [4]?
Answer: 8%

Question: What about the “Population Mitochondria Different-Phenotype (%)” value [4] of the same compound?
Answer: 5%

Question: What about the “Population Mitotic Cells (%)” value [4] of the same compound?
Answer: 0%

Question: What about the “Population Normal (%)” value [4] of the same compound?
Answer: 99%

Question: And the “Population Pyknosed Nuclei (%)” value [4]?
Answer: 13%

Question: What about the “Population Tubulin-Different-Phenotype (%)” value [4] of the same compound?
Answer: 6%

Question: What about the “Total Cell Count” value [4] of the same compound?
Answer: 107

Question: And the “Population Apoptotic (%)” value [5]?
Answer: 90%

Question: What about the “Population Fragmented Nuclei (%)” value [5] of the same compound?
Answer: 18%

Question: And the “Population Healthy Nuclei (%)” value [5]?
Answer: 74%

Question: And the “Population Hoechst High Intensity Objects (%)” value [5]?
Answer: 2%

Question: And the “Population Membrane Permeable-Phenotype (%)” value [5]?
Answer: 6%

Question: What about the “Population Mitochondria Different-Phenotype (%)” value [5] of the same compound?
Answer: 1%

Question: What about the “Population Mitotic Cells (%)” value [5] of the same compound?
Answer: 9%

Question: And the “Population Normal (%)” value [5]?
Answer: 97%

Question: And the “Population Pyknosed Nuclei (%)” value [5]?
Answer: 7%

Question: What about the “Population Tubulin-Different-Phenotype (%)” value [5] of the same compound?
Answer: 3%

Question: And the “Total Cell Count” value [5]?
Answer: 307

Question: What about the “Population Apoptotic (%)” value [6] of the same compound?
Answer: 100%

Question: And the “Population Fragmented Nuclei (%)” value [6]?
Answer: 11%

Question: And the “Population Healthy Nuclei (%)” value [6]?
Answer: 81%

Question: And the “Population Hoechst High Intensity Objects (%)” value [6]?
Answer: 1%

Question: And the “Population Membrane Permeable-Phenotype (%)” value [6]?
Answer: 8%

Question: And the “Population Mitochondria Different-Phenotype (%)” value [6]?
Answer: 5%

Question: What about the “Population Mitotic Cells (%)” value [6] of the same compound?
Answer: 0%

Question: What about the “Population Normal (%)” value [6] of the same compound?
Answer: 98%

Question: And the “Population Tubulin-Different-Phenotype (%)” value [6]?
Answer: 7%

Question: What about the “Total Cell Count” value [6] of the same compound?
Answer: 153

Question: What about the “Population Apoptotic (%)” value [7] of the same compound?
Answer: 65%

Question: What about the “Population Fragmented Nuclei (%)” value [7] of the same compound?
Answer: 20%

Question: What about the “Population Healthy Nuclei (%)” value [7] of the same compound?
Answer: 71%

Question: What about the “Population Hoechst High Intensity Objects (%)” value [7] of the same compound?
Answer: 2%

Question: And the “Population Membrane Permeable-Phenotype (%)” value [7]?
Answer: 2%

Question: And the “Population Mitochondria Different-Phenotype (%)” value [7]?
Answer: 0%

Question: What about the “Population Mitotic Cells (%)” value [7] of the same compound?
Answer: 35%

Question: What about the “Population Normal (%)” value [7] of the same compound?
Answer: 97%

Question: And the “Population Pyknosed Nuclei (%)” value [7]?
Answer: 7%

Question: And the “Population Tubulin-Different-Phenotype (%)” value [7]?
Answer: 1%

Question: And the “Total Cell Count” value [7]?
Answer: 265

Question: And the “Population Apoptotic (%)” value [8]?
Answer: 100%

Question: What about the “Population Fragmented Nuclei (%)” value [8] of the same compound?
Answer: 19%

Question: What about the “Population Hoechst High Intensity Objects (%)” value [8] of the same compound?
Answer: 4%

Question: And the “Population Membrane Permeable-Phenotype (%)” value [8]?
Answer: 10%

Question: What about the “Population Mitochondria Different-Phenotype (%)” value [8] of the same compound?
Answer: 4%

Question: And the “Population Mitotic Cells (%)” value [8]?
Answer: 0%

Question: What about the “Population Normal (%)” value [8] of the same compound?
Answer: 95%

Question: And the “Population Pyknosed Nuclei (%)” value [8]?
Answer: 8%

Question: What about the “Population Tubulin-Different-Phenotype (%)” value [8] of the same compound?
Answer: 9%

Question: And the “Total Cell Count” value [8]?
Answer: 134

Question: What about the “Population Apoptotic (%)” value [9] of the same compound?
Answer: 83%

Question: And the “Population Fragmented Nuclei (%)” value [9]?
Answer: 16%

Question: What about the “Population Healthy Nuclei (%)” value [9] of the same compound?
Answer: 79%

Question: And the “Population Hoechst High Intensity Objects (%)” value [9]?
Answer: 2%

Question: And the “Population Membrane Permeable-Phenotype (%)” value [9]?
Answer: 4%

Question: And the “Population Mitochondria Different-Phenotype (%)” value [9]?
Answer: 2%

Question: And the “Population Mitotic Cells (%)” value [9]?
Answer: 16%

Question: And the “Population Normal (%)” value [9]?
Answer: 97%

Question: What about the “Population Pyknosed Nuclei (%)” value [9] of the same compound?
Answer: 4%

Question: And the “Population Tubulin-Different-Phenotype (%)” value [9]?
Answer: 1%

Question: And the “Total Cell Count” value [9]?
Answer: 430

Question: And the “Population Apoptotic (%)” value [10]?
Answer: 86%

Question: What about the “Population Healthy Nuclei (%)” value [10] of the same compound?
Answer: 73%

Question: What about the “Population Mitochondria Different-Phenotype (%)” value [10] of the same compound?
Answer: 0%

Question: And the “Population Mitotic Cells (%)” value [10]?
Answer: 13%

Question: And the “Population Pyknosed Nuclei (%)” value [10]?
Answer: 9%

Question: And the “Population Tubulin-Different-Phenotype (%)” value [10]?
Answer: 2%

Question: What about the “Total Cell Count” value [10] of the same compound?
Answer: 227

Question: And the “Population Apoptotic (%)” value [11]?
Answer: 89%

Question: And the “Population Fragmented Nuclei (%)” value [11]?
Answer: 19%

Question: What about the “Population Healthy Nuclei (%)” value [11] of the same compound?
Answer: 73%

Question: And the “Population Hoechst High Intensity Objects (%)” value [11]?
Answer: 1%

Question: And the “Population Membrane Permeable-Phenotype (%)” value [11]?
Answer: 4%

Question: What about the “Population Mitochondria Different-Phenotype (%)” value [11] of the same compound?
Answer: 2%

Question: And the “Population Mitotic Cells (%)” value [11]?
Answer: 10%

Question: And the “Population Normal (%)” value [11]?
Answer: 98%

Question: What about the “Population Pyknosed Nuclei (%)” value [11] of the same compound?
Answer: 7%

Question: And the “Population Tubulin-Different-Phenotype (%)” value [11]?
Answer: 3%

Question: What about the “Total Cell Count” value [11] of the same compound?
Answer: 370

Question: What about the “Population Apoptotic (%)” value [12] of the same compound?
Answer: 85%

Question: What about the “Population Fragmented Nuclei (%)” value [12] of the same compound?
Answer: 15%

Question: And the “Population Healthy Nuclei (%)” value [12]?
Answer: 72%

Question: And the “Population Hoechst High Intensity Objects (%)” value [12]?
Answer: 6%

Question: What about the “Population Membrane Permeable-Phenotype (%)” value [12] of the same compound?
Answer: 9%

Question: What about the “Population Mitochondria Different-Phenotype (%)” value [12] of the same compound?
Answer: 5%

Question: What about the “Population Mitotic Cells (%)” value [12] of the same compound?
Answer: 15%

Question: What about the “Population Normal (%)” value [12] of the same compound?
Answer: 93%

Question: And the “Population Pyknosed Nuclei (%)” value [12]?
Answer: 12%

Question: What about the “Population Tubulin-Different-Phenotype (%)” value [12] of the same compound?
Answer: 6%

Question: What about the “Total Cell Count” value [12] of the same compound?
Answer: 175
